Assay results of several laboratories.
Protocols differ between the studies behind these lines.
LCK: Tyrosine-protein kinase Lck (LCK, Homo sapiens, UniProt P06239)
LCK phosphorylated: Tyrosine-protein kinase Lck, phosphorylated (LCK, Homo sapiens, UniProt P06239)

SMILES | target | assay | conditions | endpoint | value
C[C@@H]1CN(c2cc(-c3nn(C)c4ccc(OC5(C)CC5)cc34)ncn2)C[C@H](C)O1 | LCK | cell-free assay, competition with immobilised ligand | 1 µM | remaining binding | 94%
CC1CCCN1c1nccc(-c2cnn3ncccc23)n1 (stereo not shown) | LCK | cell-free assay | 1 µM | remaining signal | 100%
FC(F)(F)Oc1cccc(-c2cnc3ccc(-c4ccncc4)nn23)c1 | LCK | enzyme activity, inhibitor, radiometric | 5 µM | activity vs control | 25%
C=CC(=O)Nc1cc(Nc2nccc(Nc3cc(Cl)c(F)cc3C(C)(C)O)n2)c(OC)cc1N1CC[C@@H](N(C)C)C1 | LCK phosphorylated | enzyme activity, inhibitor | 1 µM | inhibition | 5%
C[C@H](NC(=O)c1cnc2n1[C@](C)(Cc1ccc(C#N)cc1)C(=O)N2c1cc(Cl)c(F)c(Cl)c1)C(=O)NC1(c2ccccn2)CC1 | LCK | cell-free assay, competition with immobilised ligand | 1 µM | remaining binding | 100%
c1nc2c(Nc3ccc4c(c3)OCCO4)nc(Nc3ccc4c(c3)OCCO4)nc2[nH]1 | LCK | enzyme activity, inhibitor | 10 µM | activity vs control | 2.1%
Cc1cnn2ncc(-c3ccnc(N(C)C)n3)c2c1 | LCK | cell-free assay | 1 µM | remaining signal | 100%
COc1cc2ncnc(Nc3ccc(Oc4ccccc4)c(C)c3C)c2cc1OC | LCK | enzyme activity, inhibitor | 1 µM | inhibition | 83%
Cc1ccc(C(=O)NCc2ccsc2)cc1C#Cc1cn(C(C)C)c2ncnc(N)c12 | LCK phosphorylated | enzyme activity, inhibitor | 1 µM | activity vs control | 2%
CCOc1cc(-c2nncn2C)ccc1Nc1ncc2cc(C)nc(NCC(C)(C)C)c2n1 | LCK | enzyme activity, inhibitor, FRET | 1 µM | inhibition | < 15%
NS(=O)(=O)c1cc(NC(=O)Cc2ccccc2)ccc1Oc1cccc(Cl)c1 | LCK | cell-free assay, competition with immobilised ligand | 1 µM | remaining binding | 70%
CNCc1ccc(-c2cc(-c3nc(-c4ccc(S(=O)(=O)C(C)C)cc4)cnc3N)on2)cc1 | LCK | enzyme activity, inhibitor | 2 µM | inhibition | 64%
Cc1cc(NC(=O)c2cccc3cc(-c4cccc5[nH]nc(N)c45)ccc23)ccc1F | LCK | enzyme activity, inhibitor | 0.1 µM | activity vs control | 90%
Cc1ccc(Nc2nccc(N(C)c3ccc4c(C)n(C)nc4c3)n2)cc1S(N)(=O)=O | LCK | enzyme activity, inhibitor | 0.3 µM | inhibition | 59%
CC(C)(C)n1nc(Cc2cccc3ccccc23)c2c(N)ncnc21 | LCK | enzyme activity, inhibitor | 0.5 µM | activity vs control | 80.4%
CSc1cccnc1N1CCN(Cc2nc3ccccc3[nH]2)CC1 | LCK | binding, competition with immobilised ligand | 1 µM | remaining binding | 100%
Cc1cn(-c2cc(NC(=O)c3ccc(C)c(Nc4nccc(-c5cccnc5)n4)c3)cc(C(F)(F)F)c2)cn1 | LCK | enzyme activity, inhibitor | 0.5 µM | activity vs control | 22.2%
O=C(O)c1cc(-c2ccc(C3CCNCC3)cc2)c2ccc(-c3ccc(C(F)(F)F)cc3)cc2c1 | LCK | cell-free assay, competition with immobilised ligand | 1 µM | remaining binding | 100%
N[C@H]1CCN(c2nccc(-c3cnn4ncccc34)n2)C1 | LCK | cell-free assay | 1 µM | remaining signal | 90%
CCS(=O)(=O)c1cc2cc(C[C@](O)(CC(C)(C)c3ccc(F)cc3C(N)=O)C(F)(F)F)[nH]c2cn1 | LCK | cell-free assay, competition with immobilised ligand | 1 µM | remaining binding | 100%
CN(C)C1CCN(CC#Cc2nn(C3CCCC3)c3nc(NCc4ccccc4)ncc23)C1 (stereo not shown) | LCK | enzyme activity, inhibitor, FRET | 1 µM | inhibition | 31%
CNC(=O)Nc1ccc2c(c1)[C@@]1(CC2)OC(=O)N(CC(=O)N(Cc2ccc(F)cc2)[C@@H](C)C(F)(F)F)C1=O | LCK | cell-free assay, competition with immobilised ligand | 1 µM | remaining binding | 86%
CNC(=O)c1cc2c(Oc3ccc(NC(=O)C4(C(=O)Nc5ccc(F)cc5)CC4)cc3)ccnc2cc1OC | LCK | enzyme activity, inhibitor, radiometric | 1 µM | inhibition | 99%
O=C(Nc1cccnn1)N1CC(C/C=C/c2cncc(Oc3ccc(C(F)(F)F)cn3)n2)C1 | LCK | cell-free assay, competition with immobilised ligand | 1 µM | remaining binding | 100%
COc1cc(/C=C/C(=O)CC(=O)/C=C/c2ccc(O)c(OC)c2)ccc1O | LCK | enzyme activity, inhibitor | 1 µM | activity vs control | 80%
